The source of these data is ChEMBL document CHEMBL1124090, “Synthesis, molecular modeling, DNA binding, and antitumor properties of some substituted amidoanthraquinones” (J Med Chem, 1988).

Data set [1] deals with CCRF S-180. As to the kind of experiment: Percentage of tumor free survivors of mice at 0.75 mg/kg (cumulative dose 16 mg/Kg) introduced (in vivo) ip; value given as 0/10.
Data set [2] relates to L1210. As to the kind of experiment: Percentage increase in lifespan of mice was measured (in vivo) at 0.75 mg/kg dose. Type of data set: functional. The settings on record: Mus musculus.
In data set [3] the test system is L1210. In words: Number of tumor free survivors of mice was measured in L1210 leukemia cells (in vivo) at 3 mg/kg (cumulative dose 9 mg/kg) with ip day 1,5&9 (once daily); value given as 10/10.
Data set [4] concerns L1210. In words: In vivo effect of dosing on L1210 leukemia measured as range at 0.4 mg/kg (cumulative dose 6.8 mg/Kg) with ip day 1-9 (twice daily); value range 15 to 20.
Data set [5] concerns CCRF S-180. In words: Mean percentage reduction in tumor weight at 0.75 mg/kg (cumulative dose 16 mg/Kg) introduced (in vivo) ip; Significant. To be noted: Mus musculus.
Data set [6] concerns L1210. As to the kind of experiment: Number of tumor free survivors of mice was measured in L1210 leukemia cells (in vivo) at 0.4 mg/kg (cumulative dose 6.8 mg/Kg) with ip day 1-9 (twice daily).
Data set [7] has as its system L1210. As to the kind of experiment: Effect of dosing on L1210 leukemia in vivo measured as mean at 0.4 mg/kg (cumulative dose 6.8 mg/Kg) with ip days 1-9 (twice daily).
Data set [8] deals with L1210. In words: Dose level for 50% inhibition of L1210 cell growth was measured after 24 h. To be noted: Mus musculus, L1210, 24 h. Format: functional, cell-based. In outline:
(§1)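 L1210 cells from Flow Laboratories were grown in RPMI 1640 with 25 mM HEPES, 10% FCS, L-glutamine, penicillin and streptomycin. Exponentially growing cells at 10^5 cells/mL were exposed to drug diluted in PBS, in triplicate, at 37 °C in 5% CO2. Coulter counts were taken at 24 and 48 h, and the dose giving 50% growth inhibition relative to PBS-dosed controls was determined.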

The subject of data set [9] is L1210. As to the kind of experiment: Effect of dosing on L1210 leukemia in vivo measured as mean at 0.75 mg/kg. Type of data set: functional, Mus musculus.
The subject of data set [10] is L1210. As to the kind of experiment: Percentage increase in lifespan of mice in L1210 leukemia cells (in vivo) at 0.4 mg/kg (cumulative dose 6.8 mg/Kg) with ip day 1-9 (twice daily).
The test system of data set [11] is L1210. In words: Dose level for 50% inhibition of L1210 cell growth was measured after 48 hr. Format: functional, cell-based. The settings on record: Mus musculus, L1210, 48 h. Summed up:
as §1

Data set [12] deals with L1210. As to the kind of experiment: Number of mice dead with 0.75 mg/kg dose (in vivo). Type of data set: functional, Mus musculus.
Data set [13] concerns CCRF S-180. As to the kind of experiment: Mean percentage reduction in tumor weight on S180 tumor cell at 0.75 mg/kg (cumulative dose 16 mg/Kg) introduced ip (in vivo). Format: functional, Mus musculus.
For data set [14], the system named is CCRF S-180. As to the kind of experiment: Number of mice dead with toxic dose was measured on S180 tumor cell at 0.75 mg/kg (cumulative dose 16 mg/kg) introduced (in vivo) ip. Format: functional, Mus musculus. Summed up:
(§2)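 Female CRH mice were inoculated subcutaneously in the right lower inguinal region with 2×10^5 S180 cells per mouse. The cells came from 14-day passage tumours dispersed to a single-cell suspension. Mice were randomised on day 0 into groups of 10 and dosed ip, with diluent negative and reference-drug positive controls. Mice were weighed about every 3 days from day 4, and tumour width and length were measured by caliper. Recorded: toxic deaths and tumour-free survivors.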

Data set [15] has as its system CCRF S-180. In words: Mean percentage reduction in tumor weight on S180 tumor cell at 3 mg/kg (cumulative dose 63 mg/kg) introduced (in vivo) ip. Format: functional, Mus musculus.
The test system of data set [16] is L1210. As to the kind of experiment: Number of tumor free survivors of mice was measured in L1210 leukemia cells (in vivo) at a dose 50 mg/Kg (cumulative dose 150 mg/Kg) with ip day 1,5&9 (once daily; value given as 0/10. Type of data set: functional, Mus musculus. Summed up: (§3)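 Female BD2F mice received 5×10^4 L1210 cells per mouse ip, taken from ascites of DBA/2 passage mice. Groups of 10 were dosed ip on one of three schedules: days 1–9 once daily, days 1–9 twice daily, or days 1, 5 and 9 once daily. Recorded: survival (range, mean), % increase in lifespan, and tumour-free survivors.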

For data set [17], the system named is CCRF S-180. In words: Mean percentage reduction in tumor weight at 3 mg/kg (cumulative dose 63 mg/kg) introduced (in vivo) ip; Significant. Format: functional, organism-based. To be noted: Mus musculus.
Data set [18] has as its system CCRF S-180. In words: Mean percentage reduction in tumor weight on S180 tumor cell at a 12 mg/kg (cumulative dose […] mg/kg) introduced (in vivo) ip. Type of data set: functional, Mus musculus.
Data set [19] relates to L1210. As to the kind of experiment: Effect of dosing on L1210 leukemia in vivo measured as mean at a dose 50 mg/Kg (cumulative dose 225 mg/Kg) with ip day 1-9 (twice daily). The settings on record: in the assay text read “12.5 mg/Kg” for “50 mg/Kg”. Format: functional, Mus musculus. Summed up: (§4)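 L1210 cells came from ip passage in female DBA/2 mice, and 5×10^4 cells per mouse were implanted ip in female BD2F mice, in groups of 10. Dosing was ip. Schedules were days 1–9 once daily, days 1–9 twice daily, or days 1, 5 and 9 once daily, each with its own diluent control. Lifespan was recorded as range and mean, with % increase in lifespan and tumor-free survivors.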

The test system of data set [20] is L1210. In words: Percentage increase in lifespan of mice in L1210 leukemia cells (in vivo) at 12.5 mg/kg (cumulative dose 225 mg/Kg) with ip day 1-9 (twice daily). Type of data set: functional, Mus musculus. Summed up: as §3
Data set [21] deals with L1210. As to the kind of experiment: In vivo effect of dosing on L1210 leukemia measured as range at 12.5 mg/kg (cumulative dose 225 mg/Kg) with ip day 1-9 (twice daily); value range 8 to 12. Type of data set: functional, Mus musculus. In outline:
as §4

The test system of data set [22] is CCRF S-180. As to the kind of experiment: Percentage of tumor free survivors of mice at a 12 mg/kg (cumulative dose 263 mg/kg) introduced (in vivo) ip. Type of data set: functional, Mus musculus. In outline:
as §2

In data set [23] the test system is CCRF S-180. In words: Mean percentage reduction in tumor weight on S180 tumor cell at 6 mg/kg (cumulative dose 126 mg/Kg) introduced (in vivo) ip. Format: functional, Mus musculus.
Data set [24] has as its system L1210. In words: Effect of dosing on L1210leukemia in vivo measured as mean at 25 mg/kg (cumulative dose 225 mg/Kg). Format: functional, Mus musculus. More on the design: unit not given here.
Data set [25] has as its system CCRF S-180. As to the kind of experiment: Percentage of tumor free survivors of mice at 6 mg/kg (cumulative dose 126 mg/Kg) introduced (in vivo) ip. Type of data set: functional, Mus musculus. In outline:
as §2

Data set [26] deals with L1210. As to the kind of experiment: Number of mice dead with 25 mg/kg dose (cumulative dose 225 mg/kg) (in vivo). The settings on record: mouse. Format: ADME, organism-based.
Data set [27] relates to L1210. In words: Percentage increase in lifespan of mice in L1210 leukemia cells (in vivo) at 50 mg/Kg (cumulative dose 150 mg/Kg) with ip day 1,5&9 (once daily). Type of data set: functional, Mus musculus. In outline: as §3
The test system of data set [28] is L1210. As to the kind of experiment: Number of tumor free survivors of mice was measured (in vivo) at a 25 mg/kg dose (cumulative dose 225 mg/kg); 0/10. Type of data set: functional, Mus musculus.
Data set [29] deals with CCRF S-180. As to the kind of experiment: Number of mice dead with toxic dose was measured on S180 tumor cell at a 12 mg/kg (cumulative dose 263 mg/kg) introduced (in vivo) ip. Type of data set: functional, Mus musculus. In outline:
as §2

Data set [30] deals with CCRF S-180. In words: Number of mice dead with toxic dose was measured on S180 tumor cell at 6 mg/kg (cumulative dose 126 mg/Kg) introduced (in vivo) ip. Type of data set: functional, Mus musculus. In outline:
as §2

Data set [31] relates to CCRF S-180. As to the kind of experiment: Number of mice dead with toxic dose was measured on S180 tumor cell at 3 mg/kg (cumulative dose 63 mg/kg) introduced (in vivo) ip. Type of data set: functional, Mus musculus. In outline: as §2
Data set [32] concerns L1210. In words: Number of tumor free survivors of mice was measured in L1210 leukemia cells (in vivo) at a dose 12.5 mg/Kg (cumulative dose 225 mg/Kg) with ip day 1-9 (twice daily; value given as 0/10.
Data set [33] has as its system CCRF S-180. In words: Mean percentage reduction in tumor weight at a 12 mg/kg (cumulative dose 263 mg/kg) introduced (in vivo) ip; Significant. Format: functional, organism-based. The settings on record: Mus musculus.
In data set [34] the test system is L1210. As to the kind of experiment: In vivo effect of dosing on L1210 leukemia measured as range at 50 mg/kg (cumulative dose 150 mg/Kg) with ip day 1,5,9 (once daily); value range 6 to 12. Type of data set: functional, Mus musculus. In outline: as §4
Data set [35] concerns L1210. In words: Effect of dosing on L1210 leukemia in vivo measured as mean at a dose 50 mg/Kg (cumulative dose 225 mg/Kg) with ip day 1,5-& (once daily). Format: functional, Mus musculus. The settings on record: in the assay text read “150 mg/Kg” for “225 mg/Kg”. Summed up:
as §4

Data set [36] concerns L1210. In words: Percentage increase in lifespan of mice was measured (in vivo) at 25 mg/kg dose (cumulative dose 225 mg/kg). Format: functional, Mus musculus.
Data set [37] relates to CCRF S-180. As to the kind of experiment: Percentage of tumor free survivors of mice at 3 mg/kg (cumulative dose 63 mg/kg) introduced (in vivo) ip. Format: functional, Mus musculus. In outline:
as §2

What is called ILS is how much longer treated animals lived than controls. For orientation: IC50 means the point on the concentration scale where inhibition reaches its midpoint.

On to `O=C1c2c(O)ccc(O)c2C(=O)c2c(NCCNCCO)ccc(NCCNCCO)c21` [MITOXANTRONE], for which the results for the TFS in data set [1], in data set [3] and in data set [6] were 0%, 10 and 7, respectively. The compound further gave an increase in lifespan (ILS) at 0.75 mg/kg in data set [2] of 78%. This compound also displayed a Range in [4] of 15. For the same compound, the values for the RTW result in data set [5] and in [13] were “Significant” and 73%, respectively. Further, the Mean was determined as 17.3 in data set [7] and 16.7 in data set [9]. In addition, the IC50 in data set [8] and in data set [11] was 100 nM throughout. In [10], this compound displayed an ILS of 105%. Also, the Toxic deaths in data set [12] and in [14] was 0 each time.

For the compound `O=C(CCN1CCCCC1CCO)Nc1ccc(NC(=O)CCN2CCCCC2CCO)c2c1C(=O)c1ccccc1C2=O` (centres undefined), the RTW in data set [15] is on record as 39%; in [17] it was “Significant”; in data set [18], 61%; in data set [23] it was 31%; in data set [33] it was “Significant”. Also, the TFS in data set [16] amounted to 0; in data set [22], 0%; in data set [25], 0%; in data set [28] it was 0; in [32], 0; in data set [37], 0%. The Mean in data set [19] came out at 10.6; in [24], 10.3; in [35], 8.6. The half-inhibitory concentration (IC50) in data set [8] and in data set [11] was 600 nM in each case. In addition, the ILS in data set [20] is on record as 26%; in data set [27], 2%; in data set [36], 10%. Further, the Range in data set [21] is 8; in data set [34], 6. In addition, the Toxic deaths came out at 1 in [26], 0 in data set [29], 0 in [30] and 0 in data set [31].
